Measured values as given in ChEMBL document CHEMBL4396943, “The tetrahydroxanthone-dimer phomoxanthone A is a strong inducer of apoptosis in cisplatin-resistant solid cancer cells” (Bioorg Med Chem, 2019).
Active and inactive are the calls of the source. The rule behind the calls is not given here.

What was measured:
J82 [1] = test: Cell cycle arrest in cisplatin resistant human J82 cells assessed as accumulation at G1 phase at 5 uM incubated for 24 hrs by propidium iodide staining based flow cytometry (reference value: 78.1%); type: functional
Outline: (§1)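 After 24 h exposure, cells washed in ice-cold PBS. About 2 million cells fixed in cold 70% ethanol at −20 °C for at least 24 h. Stained with 0.1% Triton X-100, 200 µg/ml RNase A and 20 µg/ml propidium iodide in PBS, 15 min at 37 °C in the dark. DNA content read by flow cytometry with doublet discrimination. Medium as untreated control, paclitaxel as G2/M control. Three independent experiments.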

A2780 [2] = test: Antiproliferative activity against human A2780 cells assessed as reduction in cell viability incubated for 72 hrs by MTT assay; type: functional, cell-based; settings: A2780, 72 h
Outline: (§2)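 Cells seeded overnight in 96-well plates, then exposed to increasing concentrations (compound dissolved in DMSO, diluted in medium) for the stated time. MTT (5 mg/ml in PBS) added for 15 min, formazan dissolved in DMSO, absorbance read at 544 nm minus 690 nm background. IC50 = concentration giving 50% signal decrease. At least three independent experiments in triplicate.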

J82 [3] = test: Antiproliferative activity against human J82 cells assessed as reduction in cell viability incubated for 72 hrs by MTT assay; type: functional, cell-based; settings: J82, 72 h; outline: as §2
Homo sapiens = species on record: Homo sapiens; test: Ratio of IC50 for induction of mitochondrial membrane depolarization in human J82 cells to IC50 for induction of mitochondrial membrane depolarization human A2780 cells after 2 hrs by TMRE staining based flow cytometry; type: functional, cell-based
Outline: (§3)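 Cells seeded overnight; complete medium swapped for FBS-free medium just before treatment to avoid TMRE ester cleavage. Exposure to PXA for 1 h, 2 h or 24 h. TMRE staining 20 min, cells collected by trypsinisation, ΔΨm read by flow cytometry. Medium served as negative control, 20 µM CCCP as positive control. Mean ± SEM reported.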

A2780 [4] = test: Cell cycle arrest in human A2780 cells assessed as accumulation at G1 phase at 10 uM incubated for 24 hrs by propidium iodide staining based flow cytometry (reference value: 61.8%); type: functional; outline: as §1
J82 [5] = test: Cell cycle arrest in human J82 cells assessed as accumulation at G1 phase at 5 uM incubated for 24 hrs by propidium iodide staining based flow cytometry (reference value: 69.6%); type: functional; outline: as §1
A2780 [6] = test: Antiproliferative activity against human A2780 cells assessed as reduction in cell viability incubated for 48 hrs by MTT assay; type: functional, cell-based; settings: A2780, 48 h; outline: as §2
A2780 [7] = test: Induction of apoptosis in human A2780 cells assessed as depolarization of mitochondrial membrane potential incubated for 2 hrs by TMRE staining based flow cytometry; type: functional, cell-based; outline: as §3
A2780 [8] = test: Induction of apoptosis in human A2780 cells assessed as depolarization of mitochondrial membrane potential at 1 uM incubated for 1 hr by TMRE staining based flow cytometry; type: functional
Outline: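 Cells seeded overnight; medium switched to FBS-free just before treatment to avoid TMRE ester cleavage. Exposure 1 h, 2 h or 24 h, then TMRE staining for 20 min. Cells trypsinized, centrifuged at 4 °C and read by flow cytometry. Medium as negative control, 20 µM CCCP as positive control. […]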

A2780cisR [9] = test: Induction of apoptosis in human A2780cisR cells assessed as depolarization of mitochondrial membrane potential incubated for 2 hrs by TMRE staining based flow cytometry; type: functional, cell-based; outline: as §3
J82 [10] = test: Cell cycle arrest in cisplatin resistant human J82 cells assessed as accumulation at G1 phase at 1 uM incubated for 24 hrs by propidium iodide staining based flow cytometry (reference value: 78.1%); type: functional; outline: as §1
A2780cisR [11] = test: Induction of apoptosis in human A2780cisR cells assessed as depolarization of mitochondrial membrane potential at 1 uM by TMRE staining based flow cytometry; type: functional, cell-based; settings: TDE = time-dependent effect; outline: as §3
A2780cisR [12] = test: Induction of apoptosis in human A2780cisR cells assessed as plasma membrane damage at 1 to 10 uM incubated for 24 hrs by propidium iodide staining based flow cytometry; type: functional, cell-based
Outline: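 Cells exposed to PXA for 24 h, trypsinised, pelleted at 4 °C, stained with 100 µg/ml propidium iodide, diluted in sheath fluid and read by flow cytometry. Positive control was 0.2% Triton X-100 (20 min). Three experiments, mean ± SEM.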

J82 [13] = test: Induction of apoptosis in human J82 cells assessed as mitochondrial membrane potential at 1 uM incubated for 2 hrs by hoechst 33342 staining based fluorescence microscopy; type: functional, cell-based
Outline: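 J82 cells treated 2 h with PXA, then labelled 20 min with TMRE plus Hoechst 33342. ΔΨm read by high-content fluorescence imaging. Untreated medium and 20 µM CCCP served as controls.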

A2780 [14] = test: Cell cycle arrest in human A2780 cells assessed as accumulation at G1 phase incubated for 24 hrs by propidium iodide staining based flow cytometry; type: functional; outline: as §1
MDA-MB-231 = test: Potency index, ratio of cisplatin IC50 to compound IC50 for antiproliferative activity in human MDA-MB-231 cells assessed as reduction in cell viability incubated for 72 hrs by MTT assay; type: functional
Outline: (§4)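 Cells seeded in 96-well plates overnight, exposed 72 h to increasing concentrations. MTT (5 mg/ml) added for 15 min, formazan dissolved in DMSO, absorbance read at 544 nm with 690 nm background subtracted. IC50 is the concentration reducing signal by 50%. Three independent experiments in triplicate. CisR sublines made by weekly intermittent cisplatin exposure for 24–30 weeks.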

A2780cisR [15] = test: Induction of apoptosis in human A2780cisR cells assessed as depolarization of mitochondrial membrane potential incubated for 1 hr by TMRE staining based flow cytometry; type: functional, cell-based; outline: as §3
[16] = Antiproliferative activity against human Cal27CisR cells assessed as reduction in cell viability incubated for 72 hrs by MTT assay; type: functional, cell-based; outline: as §2
A2780cisR [17] = test: Induction of apoptosis in human A2780cisR cells assessed as accumulation in subG1 phase at 1 uM incubated for 24 hrs by propidium iodide staining based flow cytometry relative to control; type: functional
Outline: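 About 100,000 cells/well plated; after one day, treated 24 h. Cells lysed in hypotonic buffer (0.1% sodium citrate, 0.1% Triton X-100, 100 µg/ml propidium iodide) and kept overnight at 4 °C in the dark. Sub-G1 fraction measured by flow cytometry. Medium as control, cisplatin as positive control.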

A2780cisR [18] = test: Induction of apoptosis in human A2780cisR cells assessed as decrease in claspin expression at 5 uM incubated for 24 hrs by proteome profiler analysis; type: functional, cell-based
Outline: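 A2780 and A2780CisR cells treated 24 h with 5 µM PXA; apoptosis-related proteins profiled with a human apoptosis antibody array following kit instructions.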

A2780 [19] = test: Induction of apoptosis in human A2780 cells assessed as depolarization of mitochondrial membrane potential incubated for 1 hr by TMRE staining based flow cytometry; type: functional, cell-based; outline: as §3
A2780cisR [20] = test: Cell cycle arrest in human A2780cisR cells assessed as accumulation at G1 phase at 10 uM incubated for 24 hrs by propidium iodide staining based flow cytometry (reference value: 68.7%); type: functional; outline: as §1
[21] = Potency index, ratio of cisplatin IC50 to compound IC50 for antiproliferative activity in human Cal27CisR cells assessed as reduction in cell viability incubated for 72 hrs by MTT assay; type: functional; outline: as §4

`CC(=O)OC[C@]12Oc3c(-c4ccc(O)c5c4O[C@@]4(COC(C)=O)C(=C(O)C[C@@H](C)[C@H]4OC(C)=O)C5=O)ccc(O)c3C(=O)C1=C(O)C[C@@H](C)[C@H]2OC(C)=O` [PHOMOXANTHONE A] gave an Activity (J82 [1]) of 79.3%, an IC50 (A2780 [2]; read-out: IC50) of 0.58 µM and an IC50 (A2780 [2]; read-out: pIC50 (converted)) of 0.575 µM. For the same compound, the IC50 (J82 [3]) was 3.23 µM, the Ratio IC50 (Homo sapiens) was 3 and the Activity (A2780 [4]) was 78.9%. It also gave an Activity (J82 [5]) of 68%, an IC50 (A2780 [6]; read-out: IC50) of 1.18 µM and an IC50 (A2780 [6]; read-out: pIC50 (converted)) of 1.17 µM. For the same compound, the Activity (A2780 [7]) was “Dose-dependent effect”, the IC50 (A2780 [7]; A2780, 2 h) was 0.75 µM and the Activity (A2780 [8]) was 73%. For the same compound, the Activity (A2780cisR [9]) was “Dose-dependent effect”, the IC50 (A2780cisR [9]) was 0.86 µM and the Activity (J82 [10]) was 76.3%. For the same compound, the Activity (A2780cisR [11]) was “Tde”, the Activity (A2780cisR [12]) was “inactive” and the Activity (J82 [13]) was “inactive”. For the same compound, the Activity (A2780 [14]) was “Dose-dependent effect”, the “Ratio IC50” value (MDA-MB-231) was 2 - 10 and the Activity (A2780cisR [15]) was “Dose-dependent effect”. It also gave an IC50 (A2780cisR [15]) of 1.25 µM, an IC50 [16] of 5.62 µM and an Activity (A2780cisR [17]) of 70%. For the same compound, the Activity (A2780cisR [18]) was “Active”, the Activity (A2780 [19]) was “Dose-dependent effect” and the IC50 (A2780 [19]; A2780, 1 h) was 1.01 µM. The Activity (A2780cisR [20]) was 81.1% and the “Ratio IC50” value [21] was 2 - 10.
